What is called inhibition is the relative decrease from the control value, in per cent. For orientation: TD50 means the dose at which the toxic effect under study appears in half of the subjects.

Data set [1] addresses Sigma non-opioid intracellular receptor 1 (Homo sapiens) (UniProt Q99720). Nature of the data set: Inhibition of sigma-1 receptor (unknown origin) at 10 uM relative to control.
Data set [2] is described as follows: Toxicity in po dosed albino Sprague-Dawley rat assessed as behavioral changes measured at 0.25 to 4 hrs. Type of data set: organism-based. As to conditions: in vivo. Put shortly:
(§1)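 Male albino Sprague-Dawley rats given compound intraperitoneally or orally (NINDS ASP); neurological impairment judged from behavioral toxicity effects. Preset screening doses (e.g., 30 mg/kg); for adequately active compounds, TD50 (mg/kg, 95% confidence intervals) derived from dose–effect data at time of peak effect.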

Data set [3] addresses Sodium-dependent serotonin transporter (Homo sapiens) (UniProt P31645). Put plainly: Inhibition of SERT (unknown origin) at 10 uM relative to control.
Data set [4] has as its target 5-hydroxytryptamine receptor 2A (Homo sapiens) (UniProt P28223). Put plainly: Inhibition of 5-HT2A receptor (unknown origin) at 10 uM relative to control.
Data set [5] can be described thus: Solubility of the compound in water at 300 uM. Type of data set: physicochemical. The procedure, abridged:
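Hydrochloride salts checked for dissolution in water at 300 µM.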

Data set [6] concerns the target Beta-2 adrenergic receptor (Homo sapiens) (UniProt P07550). Put plainly: Inhibition of adrenergic beta-2 receptor (unknown origin) at 10 uM relative to control.
Data set [7] addresses D(3) dopamine receptor (Homo sapiens) (UniProt P35462). Put plainly: Inhibition of dopaminergic D3 receptor (unknown origin) at 10 uM relative to control.
The target in data set [8] is Translocator protein (Homo sapiens) (UniProt P30536). Put plainly: Inhibition of PBR (unknown origin) at 10 uM relative to control.
Sequence of Translocator protein (Homo sapiens) (P30536 whole entry): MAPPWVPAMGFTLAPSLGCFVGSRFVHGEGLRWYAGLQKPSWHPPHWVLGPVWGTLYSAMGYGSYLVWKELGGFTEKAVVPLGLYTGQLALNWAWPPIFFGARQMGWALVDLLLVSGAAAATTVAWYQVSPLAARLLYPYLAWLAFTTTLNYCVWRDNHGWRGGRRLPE
The target of data set [9] is Kappa-type opioid receptor (Homo sapiens) (UniProt P41145). Put plainly: Inhibition of kappa opioid receptor (unknown origin) at 10 uM relative to control.
Sequence of Kappa-type opioid receptor (Homo sapiens) (P41145 whole entry): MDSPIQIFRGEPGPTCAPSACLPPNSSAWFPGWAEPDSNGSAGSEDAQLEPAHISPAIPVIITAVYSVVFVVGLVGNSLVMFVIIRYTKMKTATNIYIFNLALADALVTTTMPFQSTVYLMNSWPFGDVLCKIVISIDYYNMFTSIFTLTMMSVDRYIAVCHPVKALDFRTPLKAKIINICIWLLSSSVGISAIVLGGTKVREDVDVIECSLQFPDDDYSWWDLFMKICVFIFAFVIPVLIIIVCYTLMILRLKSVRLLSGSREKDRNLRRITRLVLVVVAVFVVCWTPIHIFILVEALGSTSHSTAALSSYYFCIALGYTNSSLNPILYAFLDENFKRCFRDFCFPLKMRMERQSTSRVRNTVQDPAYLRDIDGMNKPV
The target in data set [10] is Mu-type opioid receptor (Homo sapiens) (UniProt P35372). Put plainly: Inhibition of mu opioid receptor (unknown origin) at 10 uM relative to control.
Sequence of Mu-type opioid receptor (Homo sapiens) (P35372 whole entry): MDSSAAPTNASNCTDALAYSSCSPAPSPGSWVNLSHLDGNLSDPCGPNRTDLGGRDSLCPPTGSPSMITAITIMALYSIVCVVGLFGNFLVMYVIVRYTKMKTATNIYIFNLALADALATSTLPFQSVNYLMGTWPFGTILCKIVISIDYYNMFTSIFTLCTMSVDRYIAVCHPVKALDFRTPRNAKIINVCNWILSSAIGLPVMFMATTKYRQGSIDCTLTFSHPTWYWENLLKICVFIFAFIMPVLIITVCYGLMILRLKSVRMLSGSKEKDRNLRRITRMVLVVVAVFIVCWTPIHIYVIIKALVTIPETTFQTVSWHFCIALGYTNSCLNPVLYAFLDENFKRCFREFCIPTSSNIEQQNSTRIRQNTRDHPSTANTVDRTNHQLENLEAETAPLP
Data set [11] addresses Beta-3 adrenergic receptor (Homo sapiens) (UniProt P13945). Put plainly: Inhibition of adrenergic beta-3 receptor (unknown origin) at 10 uM relative to control.
In data set [12] the target is T1, Alpha-2C adrenergic receptor (Homo sapiens) (UniProt P18825).
T1 sequence (whole entry): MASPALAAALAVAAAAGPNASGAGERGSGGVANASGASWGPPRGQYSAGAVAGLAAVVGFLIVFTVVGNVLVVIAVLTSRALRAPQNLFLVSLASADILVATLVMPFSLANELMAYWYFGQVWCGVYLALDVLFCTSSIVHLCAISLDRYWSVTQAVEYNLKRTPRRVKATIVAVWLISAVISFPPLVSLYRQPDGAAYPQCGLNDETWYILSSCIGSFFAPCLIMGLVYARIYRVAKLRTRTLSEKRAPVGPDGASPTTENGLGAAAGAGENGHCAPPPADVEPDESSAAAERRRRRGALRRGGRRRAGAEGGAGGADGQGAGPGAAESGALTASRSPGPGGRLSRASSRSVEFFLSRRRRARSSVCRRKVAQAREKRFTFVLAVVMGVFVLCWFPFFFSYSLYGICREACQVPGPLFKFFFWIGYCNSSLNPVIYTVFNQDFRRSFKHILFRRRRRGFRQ
Nature of the data set: Inhibition of adrenergic alpha-2C receptor (unknown origin) at 10 uM relative to control.

In data set [13] the target is T2, Alpha-2B adrenergic receptor (Homo sapiens) (UniProt P18089).
T2 sequence (whole entry): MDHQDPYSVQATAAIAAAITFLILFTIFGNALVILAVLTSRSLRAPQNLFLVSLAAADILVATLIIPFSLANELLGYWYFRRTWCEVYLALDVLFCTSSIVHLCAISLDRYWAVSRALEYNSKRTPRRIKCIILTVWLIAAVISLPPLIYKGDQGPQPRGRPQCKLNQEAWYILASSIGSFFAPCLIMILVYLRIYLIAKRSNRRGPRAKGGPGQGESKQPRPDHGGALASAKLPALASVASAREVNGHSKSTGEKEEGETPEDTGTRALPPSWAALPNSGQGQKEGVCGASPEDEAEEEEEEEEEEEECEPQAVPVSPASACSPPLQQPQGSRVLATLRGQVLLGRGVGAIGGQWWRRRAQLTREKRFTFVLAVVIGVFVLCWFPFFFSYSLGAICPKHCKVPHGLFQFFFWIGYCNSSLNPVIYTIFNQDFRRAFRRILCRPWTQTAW
Nature of the data set: Inhibition of adrenergic alpha-2B receptor (unknown origin) at 10 uM relative to control.

Data set [14] deals with 5-hydroxytryptamine receptor 5A (Homo sapiens) (UniProt P47898). Put plainly: Inhibition of 5-HT5A receptor (unknown origin) at 10 uM relative to control.
Sequence of 5-hydroxytryptamine receptor 5A (Homo sapiens) (P47898 whole entry): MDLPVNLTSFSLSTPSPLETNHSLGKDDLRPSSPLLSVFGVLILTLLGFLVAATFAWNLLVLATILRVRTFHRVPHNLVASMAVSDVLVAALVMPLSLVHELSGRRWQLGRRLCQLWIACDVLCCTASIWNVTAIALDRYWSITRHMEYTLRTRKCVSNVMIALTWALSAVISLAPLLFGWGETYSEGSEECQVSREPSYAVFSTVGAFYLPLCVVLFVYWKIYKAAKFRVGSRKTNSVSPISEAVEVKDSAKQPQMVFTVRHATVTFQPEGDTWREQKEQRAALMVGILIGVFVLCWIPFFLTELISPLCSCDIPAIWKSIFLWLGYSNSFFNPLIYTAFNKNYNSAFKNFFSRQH
Data set [15] addresses T3, 5-hydroxytryptamine receptor 2C (Homo sapiens) (UniProt P28335).
T3 sequence (whole entry): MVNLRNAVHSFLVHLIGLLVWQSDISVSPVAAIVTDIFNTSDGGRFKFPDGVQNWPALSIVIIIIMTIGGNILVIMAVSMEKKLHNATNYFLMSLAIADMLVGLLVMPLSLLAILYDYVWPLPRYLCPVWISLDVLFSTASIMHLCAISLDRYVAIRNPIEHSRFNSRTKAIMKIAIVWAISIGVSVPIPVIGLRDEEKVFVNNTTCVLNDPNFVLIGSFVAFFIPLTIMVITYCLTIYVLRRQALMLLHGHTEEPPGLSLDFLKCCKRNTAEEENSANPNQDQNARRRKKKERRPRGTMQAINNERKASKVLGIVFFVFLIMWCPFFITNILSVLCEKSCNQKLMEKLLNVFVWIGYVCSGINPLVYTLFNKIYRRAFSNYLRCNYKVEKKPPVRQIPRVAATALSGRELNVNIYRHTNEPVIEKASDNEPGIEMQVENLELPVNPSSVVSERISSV
Nature of the data set: Inhibition of 5-HT2C receptor (unknown origin) at 10 uM relative to control.

Data set [16] deals with T4, Alpha-2A adrenergic receptor (Homo sapiens) (UniProt P08913).
T4 sequence (whole entry): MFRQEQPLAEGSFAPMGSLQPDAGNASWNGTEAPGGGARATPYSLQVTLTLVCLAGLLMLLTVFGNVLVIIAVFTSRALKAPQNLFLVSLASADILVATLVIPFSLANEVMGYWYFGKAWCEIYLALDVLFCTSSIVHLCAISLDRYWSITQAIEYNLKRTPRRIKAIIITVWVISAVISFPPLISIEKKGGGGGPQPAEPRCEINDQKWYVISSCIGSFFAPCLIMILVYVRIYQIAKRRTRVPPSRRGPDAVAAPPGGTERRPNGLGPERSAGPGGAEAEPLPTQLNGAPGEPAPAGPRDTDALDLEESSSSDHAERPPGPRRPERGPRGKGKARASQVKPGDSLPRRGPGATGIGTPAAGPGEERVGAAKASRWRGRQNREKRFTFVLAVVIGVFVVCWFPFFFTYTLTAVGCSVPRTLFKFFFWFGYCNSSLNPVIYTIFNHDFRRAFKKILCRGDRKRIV
Put plainly: Inhibition of adrenergic alpha-2A receptor (unknown origin) at 10 uM relative to control.

Data set [17] in a line: Toxicity in ip dosed albino Sprague-Dawley rat assessed as behavioral changes measured at 0.25 to 4 hrs. Type of data set: organism-based. As to conditions: in vivo. The procedure, abridged:
as §1

Sequence of Beta-2 adrenergic receptor (Homo sapiens) (P07550 whole entry, looked up): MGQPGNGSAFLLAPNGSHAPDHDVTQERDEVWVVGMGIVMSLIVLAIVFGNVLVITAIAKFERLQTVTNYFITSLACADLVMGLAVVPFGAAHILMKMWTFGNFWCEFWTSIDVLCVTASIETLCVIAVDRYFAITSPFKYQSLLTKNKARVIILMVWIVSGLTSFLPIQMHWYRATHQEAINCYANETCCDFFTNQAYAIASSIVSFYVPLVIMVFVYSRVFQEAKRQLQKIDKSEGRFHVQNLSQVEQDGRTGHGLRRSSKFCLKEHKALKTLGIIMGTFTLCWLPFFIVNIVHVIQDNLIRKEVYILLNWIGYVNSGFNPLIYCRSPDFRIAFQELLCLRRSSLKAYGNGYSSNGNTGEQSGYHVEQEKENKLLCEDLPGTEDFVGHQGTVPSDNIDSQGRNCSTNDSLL
Sequence of Beta-3 adrenergic receptor (Homo sapiens) (P13945 whole entry, looked up): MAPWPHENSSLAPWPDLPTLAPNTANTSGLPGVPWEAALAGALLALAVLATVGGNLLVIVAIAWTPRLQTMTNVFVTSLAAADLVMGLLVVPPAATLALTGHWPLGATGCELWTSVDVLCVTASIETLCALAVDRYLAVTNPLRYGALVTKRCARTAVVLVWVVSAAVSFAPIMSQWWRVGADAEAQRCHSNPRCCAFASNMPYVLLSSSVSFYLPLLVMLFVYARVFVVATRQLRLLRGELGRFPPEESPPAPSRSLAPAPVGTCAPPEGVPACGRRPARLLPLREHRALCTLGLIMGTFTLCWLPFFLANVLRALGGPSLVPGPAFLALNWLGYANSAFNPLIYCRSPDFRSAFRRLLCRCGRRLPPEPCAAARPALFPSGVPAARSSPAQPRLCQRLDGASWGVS
Sequence of Sigma non-opioid intracellular receptor 1 (Homo sapiens) (Q99720 whole entry): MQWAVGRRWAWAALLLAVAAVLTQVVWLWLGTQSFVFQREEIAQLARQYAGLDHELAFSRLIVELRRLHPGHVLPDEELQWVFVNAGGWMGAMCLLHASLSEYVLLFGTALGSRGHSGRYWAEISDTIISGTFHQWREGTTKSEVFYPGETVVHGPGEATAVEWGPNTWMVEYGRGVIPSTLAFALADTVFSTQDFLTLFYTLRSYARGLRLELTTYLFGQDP
Sequence of Sodium-dependent serotonin transporter (Homo sapiens) (P31645 whole entry, looked up): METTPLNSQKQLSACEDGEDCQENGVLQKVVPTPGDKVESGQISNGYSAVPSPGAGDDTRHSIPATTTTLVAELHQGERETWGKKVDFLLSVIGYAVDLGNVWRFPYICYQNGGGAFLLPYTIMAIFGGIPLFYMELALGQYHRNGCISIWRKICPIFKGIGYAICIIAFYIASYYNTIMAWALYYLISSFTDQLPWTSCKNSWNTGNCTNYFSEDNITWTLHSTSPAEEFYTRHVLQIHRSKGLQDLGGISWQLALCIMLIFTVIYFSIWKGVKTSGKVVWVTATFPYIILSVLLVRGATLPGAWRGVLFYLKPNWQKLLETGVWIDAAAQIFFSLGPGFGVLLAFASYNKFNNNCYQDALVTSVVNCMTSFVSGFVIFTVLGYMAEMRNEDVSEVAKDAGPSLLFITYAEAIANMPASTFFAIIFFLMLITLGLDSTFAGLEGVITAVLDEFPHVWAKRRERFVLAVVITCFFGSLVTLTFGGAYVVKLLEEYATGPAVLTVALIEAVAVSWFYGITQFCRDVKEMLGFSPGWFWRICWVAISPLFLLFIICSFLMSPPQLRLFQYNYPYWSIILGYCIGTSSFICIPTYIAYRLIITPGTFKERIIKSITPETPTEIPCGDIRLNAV
Sequence of D(3) dopamine receptor (Homo sapiens) (P35462 whole entry): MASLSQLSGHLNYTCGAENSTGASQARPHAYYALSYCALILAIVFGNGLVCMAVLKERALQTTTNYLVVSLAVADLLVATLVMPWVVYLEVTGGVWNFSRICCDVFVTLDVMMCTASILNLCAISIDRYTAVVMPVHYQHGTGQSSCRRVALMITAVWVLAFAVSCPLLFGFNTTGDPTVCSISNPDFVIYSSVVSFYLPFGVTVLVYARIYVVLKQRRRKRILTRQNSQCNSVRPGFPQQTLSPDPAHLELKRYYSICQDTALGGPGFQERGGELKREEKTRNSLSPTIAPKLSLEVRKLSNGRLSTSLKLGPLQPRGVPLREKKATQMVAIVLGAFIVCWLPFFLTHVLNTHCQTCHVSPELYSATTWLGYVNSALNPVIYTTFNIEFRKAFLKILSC
Sequence of 5-hydroxytryptamine receptor 2A (Homo sapiens) (P28223 whole entry): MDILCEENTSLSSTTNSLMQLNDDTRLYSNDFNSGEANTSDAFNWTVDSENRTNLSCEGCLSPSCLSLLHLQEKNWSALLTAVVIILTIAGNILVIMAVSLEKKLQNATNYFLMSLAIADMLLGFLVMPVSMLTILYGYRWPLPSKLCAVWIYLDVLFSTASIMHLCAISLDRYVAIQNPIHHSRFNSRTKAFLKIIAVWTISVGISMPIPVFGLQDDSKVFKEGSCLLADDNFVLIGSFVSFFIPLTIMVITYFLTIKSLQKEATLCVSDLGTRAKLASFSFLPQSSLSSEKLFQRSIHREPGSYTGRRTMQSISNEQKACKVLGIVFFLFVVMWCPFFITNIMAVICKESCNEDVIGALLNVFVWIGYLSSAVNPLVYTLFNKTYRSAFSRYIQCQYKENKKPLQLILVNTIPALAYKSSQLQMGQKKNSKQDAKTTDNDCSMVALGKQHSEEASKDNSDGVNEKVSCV

Regarding `Cl.NCc1ccc(OCc2ccccc2OC(F)(F)F)cc1`, the inhibition is 92.9% in [1]; 31.4% in [3]; 73.8% in data set [4]; 5% in data set [6]; 33.9% in [7]; 4.7% in data set [8]. The inhibition in [9] is 6.6%; in [10], -4.8%; in data set [11], 26.8%; in data set [12], 40.2%; in data set [13], 29.5%; in data set [14], -0.1%. In addition, the values for the inhibition in data set [15] and in data set [16] were 39.7% and 59.2%, respectively. For the same compound, the TD50 in [2] is over 30 mg/kg. Moreover, in data set [5], the solubility entry was “soluble”.
`Cl.NCc1ccc(OCc2ccc(F)cc2)cc1`: the inhibition is 92.7% in [1]; 71.3% in data set [3]; 77.1% in data set [4]; 2.2% in data set [6]; 16.7% in data set [7]; -2.3% in [8]. The inhibition is 14.2% in [9]; -5.5% in data set [10]; 5% in [11]; 40.2% in data set [12]; 37% in data set [13]; 8.5% in data set [14]. Besides, the inhibition in data set [15] is 11.1%; in [16], 55.4%. Further, the TD50 in data set [2] and in [17] was over 30 mg/kg each time. Besides, the solubility result in [5] was “soluble”.
For `Cl.NCc1ccc(OCc2cccc(F)c2)cc1`, the inhibition in data set [1] stood at 102%; in data set [3], 83.4%; in data set [4], 88.6%; in data set [6], 9.2%; in data set [7] it was 14%; in data set [8] it was 15.2%. Moreover, the inhibition in data set [9] is 1.3%; in [10] it was -8.6%; in data set [11], 9.3%; in data set [13], 51.3%; in data set [15], 41.2%; in data set [16] it was 57.2%. Moreover, the TD50 in [2] and in data set [17] was over 30 mg/kg each time. Further, the solubility result in [5] is recorded as “soluble”.
For `Cl.NCc1ccc(OCc2ccccc2)cc1`, the inhibition in data set [1] worked out at 97.7%; in [3] it was 49.1%; in [4], 76.8%; in data set [6] it was 11.8%; in data set [7], 14.3%; in data set [8] it was 11.8%. Also, the inhibition was 6% in data set [9]; -5.8% in data set [10]; 11.3% in data set [11]; 47.6% in data set [12]; 27.3% in data set [13]; 1.2% in [14]. Besides, the values for the inhibition in [15] and in [16] were 38.2% and 47.3%, respectively. Also, the TD50 in data set [2] was over 30 mg/kg; in [17], over 50 mg/kg. In data set [5], the solubility entry was “soluble”.
On to `Cl.NCc1ccc(OCc2ccccc2F)cc1`, for which the inhibition was 102% in data set [1]; 34.4% in [3]; 75.7% in data set [4]; 17.4% in [6]; 24.1% in [7]; 26.8% in data set [8]. For the same compound, the inhibition in data set [9] was 3.6%; in data set [11] it was 10.2%; in [12] it was 33%; in data set [13], 30.9%; in data set [14] it was -5.2%; in data set [15], 32.6%. The inhibition in data set [16] worked out at 39%. Moreover, the TD50 was over 30 mg/kg in data set [2] and over 50 mg/kg in data set [17]. The solubility entry in [5] is recorded as “soluble”.

The values are drawn from ChEMBL document CHEMBL3091364, “Benzyloxybenzylammonium chlorides: Simple amine salts that display anticonvulsant activity” (Bioorg Med Chem, 2013).
